ERAP1 HTS inh – blocks human ERAP1 aminopeptidase activity; Q9NZ08; recombinant ERAP1, Leu-AMC fluorescence, 60 min; inhibition, % at 10.7 µM; actives 0.15% (n = 340,000); AID 652197;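 active means mean replicate inhibition of at least 30%, or all replicates individually reaching that 30% level; inactive means mean below 30% and not every replicate reaching it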
PDI inh – blocks human protein disulfide isomerase activity; actives 0.052% (n = 350,000); inhibition, % at 10 µM; P07237; PDI insulin aggregation turbidity, A650, 90 min;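 active means mean inhibition across replicates of 30% or more, whatever share of single replicates reach that level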
S100A4 MyoIIA – S100A4-myosin IIA interaction inhibition. AID 652163. P26447. inhibition, % at 10.7 µM. actives 0.14% (n = 360,000). S100A4/TAMRA-MyoIIA peptide fluorescence polarization;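 active means mean inhibition of at least 70% across replicates, with every replicate also reaching that level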
Target sequence (P26447 whole entry, looked up): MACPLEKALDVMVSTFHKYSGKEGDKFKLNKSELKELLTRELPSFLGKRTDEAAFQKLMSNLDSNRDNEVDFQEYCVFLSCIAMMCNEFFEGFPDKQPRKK
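Material: S100A4 monomer (human). Medium: Calcium-containing HEPES buffer, pH 7.2. Probe or stimulus: labelled myosin peptide probe, 5 nM. Compound dosing: one concentration per compound. Timing: polarization read 5 min after assay mix addition, stable 5–60 min. Benchmarks: DMSO as neutral control, TFP as positive control.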
ERp5 block – blocks human ERp5 reductase activity on insulin | actives 0.05% (n = 350,000) | inhibition, % at 9.99 µM | Q15084 | ERp5 insulin aggregation, absorbance 650 nm, 90 min;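 active means mean replicate inhibition above about 25%, with every replicate also reaching it, limit read from the data, passing the limit was not always enough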
FGF22 binding – binders of recombinant human FGF22 by thermal shift; Q9HCT0; SYPRO orange fluorescence; percent of sucrose octasulfate shift, DMSO zero; activity (Tm shift, normalised), % at 9.99 µM; actives 1.5% (n = 340,000); AID 651658;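 active means mean Tm shift, scaled 0 neutral to 100 positive control, at about 1.3% or above, every replicate too, limit read from the data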
Target sequence (Q9HCT0 whole entry, looked up): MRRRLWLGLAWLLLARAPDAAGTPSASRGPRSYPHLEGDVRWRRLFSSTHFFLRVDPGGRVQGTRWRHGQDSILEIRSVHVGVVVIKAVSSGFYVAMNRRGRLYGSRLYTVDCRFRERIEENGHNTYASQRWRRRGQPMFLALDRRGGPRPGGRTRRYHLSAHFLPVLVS
Of the large screens only hits and unclear results are named; the others gave an inactive call. The full list was thinned out, with hits kept by preference.

COCCNc1c([N+](=O)[O-])c(=O)n(-c2ccccc2)c2ccccc12	none (no result: ERAP1 HTS inh, S100A4 MyoIIA, ERp5 block, FGF22 binding)
CN1c2ccc(C3=CCCCC3)cc2[C@@H]2[C@@H](CCN2C(=O)C2CC2)[C@@H]1CO	none (no result: PDI inh, FGF22 binding)
COCCOC(=O)C1=C(C)NC(=S)NC1c1cccs1 (configuration not stated)	FGF22 binding 43.4
Cn1nc(C(C)(C)C)cc1NC(=O)C1(C)CCN1C(=O)C1(c2ccccc2)CC1 (configuration not stated)	none
CC[C@]12c3[nH]c4cc(-c5ccco5)ccc4c3CCN1C(=O)[C@@H](CC(=O)NCc1ccc(OC)c(OC)c1)C[C@@H]2C(=O)N1CCN(C(=O)C2CC2)CC1	PDI inh 37
C[N+]1(C2CCC3CCCC2C3O)CCCCC1 (configuration not stated)	ERAP1 HTS inh 46
CCOC(=O)c1sc(=NC(=O)c2ccc(C)c(C)c2)n(C)c1C	FGF22 binding 43.1
NS(=O)(=O)c1ccc(N=NN2CCCCC2)cc1	FGF22 binding 43
COC(=O)CCN(Cc1ccccc1)S(=O)(=O)c1ccccc1Br	none
Cc1nnc(NC(=O)c2ccc(F)c(S(=O)(=O)N3CCOCC3)c2)s1	FGF22 binding 43.1
CCOC(=O)Cc1csc(NC(=O)COc2ccccc2)n1	none (no result: ERAP1 HTS inh, S100A4 MyoIIA, ERp5 block, FGF22 binding)
N/C(=N\OC(=O)C1CCCCC1)c1ccc(Br)cc1	none
CCOCCn1c(N2CCN(c3ccccc3)CC2)nc2c1c(=O)[nH]c(=O)n2C	FGF22 binding 43
O=C(C[C@H]1CC[C@@H]2[C@H](COC[C@H](O)CN2C(=O)c2ccc(F)cc2)O1)NCc1cccc(F)c1	none (no result: PDI inh)
COc1ccccc1Nc1nc2cc(C)ccc2cc1C#N	FGF22 binding 43.3
C=CCn1c(C)cc(C(=O)CSc2ccc(NC(C)=O)cc2)c1C	none (no result: ERAP1 HTS inh, S100A4 MyoIIA, ERp5 block, FGF22 binding)
O=C(O)Cc1c(C(=O)O)nnn1-c1ccc(Cl)cc1Cl	none
CSc1ncc(CN2CCCC(C(=O)c3ccc(C(C)(C)C)cc3)C2)cn1 (configuration not stated)	none
COc1cccc2c1OCC(CN1CCN(CCC(C)C)C(CCO)C1)=C2 (configuration not stated)	FGF22 binding 43
Cc1ccc(SCc2nc(N)nc(Nc3ccccc3C)n2)c(C)c1	FGF22 binding 43.2
COc1cc2c(cc1OC)CN(CC(=O)Nc1ccc(C#N)cc1)CC2	none (no result: ERAP1 HTS inh, S100A4 MyoIIA, ERp5 block, FGF22 binding)
O=C(N/N=C/c1ccsc1)C1CC1	FGF22 binding 43
CCC(C)(C)NC(=O)CN(C(=O)c1csnn1)c1ccccc1-c1ccccc1	FGF22 binding 43
Cc1ccc(C)c(S(=O)(=O)N2CCN(C(=O)CN3C(=O)NC(C)(C)C3=O)CC2)c1	none
O=[N+]([O-])c1ccc(Nc2nc(NC3CCCCC3)nc(N3CCCC3)n2)cc1	FGF22 binding 44
O=C(CNS(=O)(=O)N1CCOCC1)N/N=C/c1cccnc1	FGF22 binding 44
Cc1ccc(N(CC(=O)N/N=C/c2cccnc2)S(=O)(=O)c2ccccc2)cc1	FGF22 binding 44
N#CC(C#N)=NNc1ccc(S(=O)(=O)N2CCCC2)cc1	none (no result: ERAP1 HTS inh, S100A4 MyoIIA, ERp5 block, FGF22 binding)
O=C(CCn1ccc2cc(S(=O)(=O)N3CCCC3)ccc21)NCc1ccccc1F	none
Cn1c(=O)[nH]c(=O)c2c1nc(N1CCNCC1)n2CCOc1ccccc1	none (no result: ERAP1 HTS inh, S100A4 MyoIIA, ERp5 block, FGF22 binding)
CCc1c(C)nc(SCC(=O)Nc2nc(-c3ccc(OC)cc3)cs2)[nH]c1=O	FGF22 binding 43
CCNC(=S)N(CCN(C)C)Cc1cc2cc3c(cc2[nH]c1=O)OCO3	none
c1cc(C2OCCN2CC2COC3(CCCC3)O2)ccn1 (configuration not stated)	none (no result: ERAP1 HTS inh, S100A4 MyoIIA, ERp5 block, FGF22 binding)
CC(C)(C)OC(=O)NCc1ccc(CNC(=O)c2[nH]cnc2C(=O)N[C@@H](Cc2ccccc2)C(=O)OC(C)(C)C)cc1	FGF22 binding 12 (no result: ERAP1 HTS inh)
COc1ccc2c(C)cc(N3CCCCCC3)nc2c1	none
O=C(NCc1nc(-c2ccccc2)cs1)c1ccccc1	none (no result: FGF22 binding)
Cc1cc(=O)[nH]c2c3ccccc3nn12	FGF22 binding 44
CC(C)=CC(=O)N1CCC(n2nccc2NC(=O)CCc2ccccc2)CC1	none
CCOC(=O)CC1C(=O)NCCN1C(=O)Nc1ccccc1 (configuration not stated)	none (no result: ERAP1 HTS inh, S100A4 MyoIIA, ERp5 block, FGF22 binding)
CCCCN1C(=O)C(CC(=O)NCc2cccc3ccccc23)CC(C(=O)N(CC)CC)=C1C (configuration not stated)	none
COC(=O)c1cc(C#N)c(OC)nc1C	FGF22 binding 43
Cc1c(C=O)c2ccccc2n1CC(=O)NC(C)c1ccccc1 (configuration not stated)	ERp5 block inconclusive, FGF22 binding 43
CCOC(=O)C1CCCN(C(=S)Nc2ccc(S(=O)(=O)N3CCOCC3)cc2)C1 (configuration not stated)	FGF22 binding 43
O=C(Cn1cnc2ccccc21)Nc1cccc([N+](=O)[O-])c1	none
COc1ccc(-c2cc(C(=O)NC3=NCCS3)c3ccccc3n2)cc1OC	none
CCc1nc2ccccc2c(C(=O)Oc2ccc(C(=O)OC)cc2)c1C	FGF22 binding 44
O=C1CNC(=O)/C(=C/c2cccs2)N1	FGF22 binding 43
COCCNC(=O)COc1ccc(C)cc1C(=O)c1cc(C#N)c(=O)n(C2CC2)c1	FGF22 binding 44
O=C(NNC(=O)c1cccc2ccccc12)c1cccc(F)c1	FGF22 binding 43
CCOC(=O)Cc1c(Cl)c2ccccc2[nH]c1=O	FGF22 binding 43
O=c1[nH][nH]c(C(F)(F)F)c1C=Nc1ccccc1Cl	none (no result: ERAP1 HTS inh, S100A4 MyoIIA, ERp5 block, FGF22 binding)
CCOC(=O)C1CCN(C(=O)CCC(=O)NCCc2ccc(Cl)cc2)CC1	none
CN1[C@H](C(=O)N2CCOCC2)[C@@H](CO)[C@@H]2Cn3c(ccc(/C=C/c4ccccc4)c3=O)[C@@H]21	none (no result: PDI inh)
CCCN(C)C[C@H]1Oc2cc(C#Cc3ccccc3)ccc2S(=O)(=O)N([C@@H](C)CO)C[C@H]1C	none (no result: PDI inh)
Cc1cc(C(=O)CSc2nncs2)c(C)n1Cc1ccco1	none
NC(=S)NCc1cccnc1	FGF22 binding 43
Nc1ccc(NC2C[C@@H](C(=O)O)NC2=O)cc1 (some centres not stated)	FGF22 binding 43
CN1C(=O)c2ccccc2CC12c1ccccc1C(=O)N2C (configuration not stated)	FGF22 binding 43
Cc1ccc(C2NC(=S)NC3=C2C(=O)CCC3)cc1 (configuration not stated)	FGF22 binding 43
C[C@@H]1CCCCO[C@H](CN(C)S(=O)(=O)c2ccc(Cl)cc2)[C@@H](C)CN([C@@H](C)CO)C(=O)c2cc(NS(=O)(=O)c3ccc(F)cc3)ccc2O1	S100A4 MyoIIA 120 (no result: PDI inh)
N/C(=N\OC(=O)c1ccc(=O)n(Cc2ccccc2)c1)c1ccccn1	FGF22 binding 43
CCCCCc1nnc(N)s1	none (no result: ERAP1 HTS inh, S100A4 MyoIIA, ERp5 block, FGF22 binding)
COc1cccc(NC(=O)c2cc(=O)c3ccccc3o2)c1	none
CCOc1ccc(NC(=O)Nc2ccc(NC(C)=O)cc2)cc1	none
CCCNC(=O)[C@H]1[C@H](CO)[C@H]2Cn3c(ccc(-c4cncnc4)c3=O)[C@@H]1N2C(=O)Nc1ccccc1	none (no result: PDI inh)
NC(=O)C(c1ccc(Cl)cc1Cl)c1ncc(C(F)(F)F)cc1Cl (configuration not stated)	none (no result: ERAP1 HTS inh, S100A4 MyoIIA, ERp5 block, FGF22 binding)
